From ChEMBL document CHEMBL1649387, “Synthesis and evaluation of quinonoid compounds against tumor cell lines” (Eur J Med Chem, 2011)

Experiments:
[1] = system: PBMC; test: Cytotoxicity against human PBMC cells after 72 hrs by Alamar Blue assay; type: cell-based
[2] = system: HL-60; test: Cytotoxicity against human HL60 cells after 72 hrs by MTT assay; type: functional, cell-based; details: HL-60, 72 h
[3] = system: MDA-MB-435; test: Cytotoxicity against human MDA-MB-435 cells after 72 hrs by MTT assay; type: functional, cell-based; details: MDA-MB-435, 72 h
[4] = system: HCT-8; test: Cytotoxicity against human HCT8 cells after 72 hrs by MTT assay; type: functional, cell-based; details: HCT-8, 72 h
[5] = system: SF-295; test: Cytotoxicity against human SF295 cells after 72 hrs by MTT assay; type: functional, cell-based; details: SF-295, 72 h
[6] = system: HL-60; test: Induction of apoptosis in human HL60 cells assessed as apoptotic nuclei at 5 uM after 24 hrs by acridine orange/ethidium bromide staining based fluorescence microscopy; type: functional
Summary of the method: (§1)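 Cells exposed 24 h, with or without 24 h pretreatment with 1-bromoheptane. Cell suspension mixed with acridine orange/ethidium bromide (each 100 in PBS) and spread on slide. 300 cells counted per point by fluorescence microscopy to give % apoptotic cells. Mean ± S.E.M. of three experiments.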

[7] = system: MDA-MB-435; test: Induction of apoptosis in human MDA-MB-435 cells assessed as apoptotic nuclei at 5 uM after 24 hrs by acridine orange/ethidium bromide staining based fluorescence microscopy; type: functional; summary of the method: as §1
[8] = system: HCT-8; test: Induction of apoptosis in human HCT8 cells assessed as apoptotic nuclei at 5 uM after 24 hrs by acridine orange/ethidium bromide staining based fluorescence microscopy; type: functional; summary of the method: as §1
[9] = system: SF-295; test: Induction of apoptosis in human SF295 cells assessed as apoptotic nuclei at 5 uM after 24 hrs by acridine orange/ethidium bromide staining based fluorescence microscopy; type: functional; summary of the method: as §1
[10] = system: HL-60; test: Induction of apoptosis in human HL60 cells assessed as apoptotic nuclei at 5 uM after 24 hrs by acridine orange/ethidium bromide staining based fluorescence microscopy in presence of 1-bromoheptane; type: functional; summary of the method: as §1
[11] = system: MDA-MB-435; test: Induction of apoptosis in human MDA-MB-435 cells assessed as apoptotic nuclei at 5 uM after 24 hrs by acridine orange/ethidium bromide staining based fluorescence microscopy in presence of 1-bromoheptane; type: functional; summary of the method: as §1
[12] = system: HCT-8; test: Induction of apoptosis in human HCT8 cells assessed as apoptotic nuclei at 5 uM after 24 hrs by acridine orange/ethidium bromide staining based fluorescence microscopy in presence of 1-bromoheptane; type: functional; summary of the method: as §1
[13] = system: SF-295; test: Induction of apoptosis in human SF295 cells assessed as apoptotic nuclei at 5 uM after 24 hrs by acridine orange/ethidium bromide staining based fluorescence microscopy in presence of 1-bromoheptane; type: functional; summary of the method: as §1

## COc1ccc(-c2cn([C@H]3C4=C(OC(C)(C)[C@@H]3Br)c3ccccc3C(=O)C4=O)nn2)cc1
[1]
  IC50: 2.52 µM
[2]
  IC50: 1.88 µM
[3]
  IC50: 1.92 µM
[4]
  IC50: 3.21 µM
[5]
  IC50: 3.01 µM

## CC(C)CC1=C(OC2(CC(C)C)C(=O)C(=O)c3ccccc3C2=O)C(=O)c2ccccc2C1=O (centres undefined)
[1]
  IC50: > 10.9 µM
[2]
  IC50: > 10.9 µM
[3]
  IC50: > 10.9 µM
[4]
  IC50: > 10.9 µM
[5]
  IC50: > 10.9 µM

## CC(C)CCC1=C(OC2(CCC(C)C)C(=O)C(=O)c3ccccc3C2=O)C(=O)c2ccccc2C1=O (centres undefined)
[1]
  IC50: > 10.3 µM
[2]
  IC50: > 10.3 µM
[3]
  IC50: > 10.3 µM
[4]
  IC50: > 10.3 µM
[5]
  IC50: > 10.3 µM
[6]
  Activity: 8.13%
[7]
  Activity: 9.51%
[8]
  Activity: 8.71%
[9]
  Activity: 7.94%
[10]
  Activity: 4.17%
[11]
  Activity: 7.44%
[12]
  Activity: 11.46%
[13]
  Activity: 8.01%

## O=C1c2ccccc2C(=O)c2c1ccc1nc(-c3cccc(F)c3)[nH]c21
[1]
  IC50: > 14.6 µM
[2]
  IC50: > 14.6 µM
[3]
  IC50: > 14.6 µM
[4]
  IC50: > 14.6 µM
[5]
  IC50: > 14.6 µM

## CC(C)CC1=C(O)C(=O)C2=C(CCCC2)C1=O
[1]
  IC50: > 21.4 µM
[2]
  IC50: > 21.4 µM
[3]
  IC50: > 21.4 µM
[4]
  IC50: > 21.4 µM
[5]
  IC50: > 21.4 µM

## Cc1ccccc1-c1nc2ccc3c(c2[nH]1)C(=O)c1ccccc1C3=O
[1]
  IC50: > 14.8 µM
[2]
  IC50: > 14.8 µM
[3]
  IC50: > 14.8 µM
[4]
  IC50: > 14.8 µM
[5]
  IC50: > 14.8 µM
[6]
  Activity: 11.47%
[7]
  Activity: 6.33%
[8]
  Activity: 5.33%
[9]
  Activity: 11.85%
[10]
  Activity: 10.75%
[11]
  Activity: 10.38%
[12]
  Activity: 9.17%
[13]
  Activity: 13.95%

## CC1(C)OC2=C(C(=O)C(=O)c3ccccc32)[C@H](N=[N+]=[N-])[C@H]1Br
[1]
  IC50: 3.58 µM
[2]
  IC50: 1.43 µM
[3]
  IC50: 1.54 µM
[4]
  IC50: 2.42 µM
[5]
  IC50: 1.93 µM

## CCCC1=C(OC2(CCC)C(=O)C(=O)c3ccccc3C2=O)C(=O)c2ccccc2C1=O (centres undefined)
[1]
  IC50: > 11.6 µM
[2]
  IC50: > 11.6 µM
[3]
  IC50: > 11.6 µM
[4]
  IC50: > 11.6 µM
[5]
  IC50: > 11.6 µM

## CC(C)CC1=C(OC2(CC(C)C)C(=O)C(=O)C3=C(CCCC3)C2=O)C(=O)C2=C(CCCC2)C1=O (centres undefined)
[1]
  IC50: > 10.7 µM
[2]
  IC50: > 10.7 µM
[3]
  IC50: > 10.7 µM
[4]
  IC50: > 10.7 µM
[5]
  IC50: > 10.7 µM

## O=C1c2ccccc2C(=O)c2c1ccc1nc(-c3ccccc3F)[nH]c21
[1]
  IC50: > 14.6 µM
[2]
  IC50: > 14.6 µM
[3]
  IC50: > 14.6 µM
[4]
  IC50: > 14.6 µM
[5]
  IC50: > 14.6 µM

## C=CCC1=C(OC2(CC=C)C(=O)C(=O)c3ccccc3C2=O)C(=O)c2ccccc2C1=O (centres undefined)
[1]
  IC50: > 11.7 µM
[2]
  IC50: > 11.7 µM
[3]
  IC50: > 11.7 µM
[4]
  IC50: > 11.7 µM
[5]
  IC50: > 11.7 µM
[6]
  Activity: 3.91%
[7]
  Activity: 7.94%
[8]
  Activity: 12.52%
[9]
  Activity: 8.3%
[10]
  Activity: 8.55%
[11]
  Activity: 11.36%
[12]
  Activity: 9.37%
[13]
  Activity: 11.47%

## CC(C)CCC1=C(O)C(=O)c2ccccc2C1=O
[1]
  IC50: > 20.5 µM
[2]
  IC50: > 20.5 µM
[3]
  IC50: > 20.5 µM
[4]
  IC50: > 20.5 µM
[5]
  IC50: > 20.5 µM

## CC(C)CC1=C(O)C(=O)c2ccccc2C1=O
[1]
  IC50: > 21.7 µM
[2]
  IC50: > 21.7 µM
[3]
  IC50: > 21.7 µM
[4]
  IC50: > 21.7 µM
[5]
  IC50: > 21.7 µM
